Measured values as given in paper PMC10939825 (Chemistry (Weinheim an der Bergstrasse, Germany), 2024).

Tests used:
A. baumannii [1] = assay: Membrane depolarization, DiSC 3; assay type: cell-based, Acinetobacter baumannii; settings: 1 and 2X MIC, 2 hours
Method in brief: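 Cells suspended at 0.5 McFarland in 5 mM HEPES/20 mM glucose, pH 7.4, with DiSC3(5) at 1 μM final. Test compound at 1 and 2X MIC; controls were untreated cells, polymyxin B and daptomycin. Incubated 2 h at 37°C. Fluorescence read at ex 622 nm/em 670 nm; dye release into medium raises signal.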

A. baumannii [2] = assay: Membrane permeability, PI uptake; assay type: cell-based, Acinetobacter baumannii; settings: 1 and 2X MIC, 2 hours
Method in brief: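 Bacteria washed and resuspended at 0.3 McFarland in 5 mM HEPES/20 mM glucose, pH 7.4, with propidium iodide at 7.5 μg/mL final. Test compound was given to MRSA JE2 at 0.5, 1 and 2X MIC and to A. baumannii at 1 and 2X MIC. Controls were untreated cells, polymyxin B and daptomycin. Incubated 2 h at 37°C; fluorescence read at ex 535 nm/em 615 nm.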

E. coli K12 [3] = assay: Inner membrane permeabilization assay; assay type: cell-based, Escherichia coli; settings: E. coli K12, 0.5, 1 and 2X MIC, monitored for 180 mins, absorbance 415 nm, 37 °C, triplicate
Method in brief: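 Assay for β-galactosidase release into the medium using ONPG as substrate, adapted from a published method. Test compound was dissolved in PBS at 1 mg/mL, annealed at 80 °C for 30 min, aged overnight, then diluted in PBS or media. Controls were polymyxin B (positive) and bacteria with ONPG and PBS (negative). o-Nitrophenol absorbance at 415 nm was read at intervals at 37 °C.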

E. coli K12 [4] = assay: Zeta potential of treated bacteria by DLS; assay type: cell-based, Escherichia coli; settings: E. coli K12, PAs at 10X MIC
MRSA JE2 = assay: Zeta potential of treated bacteria by DLS; assay type: cell-based, Staphylococcus aureus; settings: 1 hour treatment
Method in brief: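 Bacteria were cultured 18–20 h, resuspended in PBS and adjusted to 5 X 10^7 CFU/mL. They were treated 1 h with test compound at 10X MIC; test compound was pre-annealed in PBS and aged overnight. Controls were untreated cells, polymyxin B and daptomycin. Zeta potential was then measured by DLS at 25 °C.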

Row | Substance | order of activity, DiSC 3(5) (A. baumannii [1]) | PI intensity (membrane permeability) (A. baumannii [2]) | order of membrane permeability (ONPG) (E. coli K12 [3]) | change of bacterial zeta potential (E. coli K12 [4]) | change of bacterial zeta potential (MRSA JE2)
1 | Polymyxin B [PMB] | PA 26 > PMB > PA 9 | significant increase in PI intensity | PMB > PA 26 > PA 3 > PA 9 | does not show a notable change | 
2 | daptomycin |  |  |  |  | induces (slightly) the zeta potential to be more negative
